Several values for one entry are separate records, joined by “and”; a condition that tells them apart may be missing. Equal values may be shown once.
Assays:
Assay type in all cases: functional, organism-based
[1] = system: Mus musculus; experiment: Antineoplastic activity in P-388-tumor cell infected CDF1 mice, administered intraperitoneally at a dose (10 mg/kg), calculated as Median survival time (MST)
Method in brief: (§1)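 P-388 leukaemia cells (1 × 10^6 per animal) implanted into the peritoneal cavity of CDF1 recipient mice. Drug reconstituted in 0.3% Klucel and given ip on a day 1 schedule. Survival checked daily for at least 30 days; survival time expressed as percent treated/control (T/C).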

[2] = system: Mus musculus; experiment: Antineoplastic activity in P-388-infected CDF1 mice, administered intraperitoneally at a dose (10 mg/kg), calculated as Percent treated /control (T/C).; method in brief: as §1
[3] = system: Mus musculus; experiment: Antineoplastic activity in P-388-infected CDF1 mice, administered intraperitoneally at a dose (1.5 mg/kg), calculated as Percent treated /control (T/C).; method in brief: as §1
[4] = system: Mus musculus; experiment: Antineoplastic activity in P-388-tumor cell infected CDF1 mice, administered intraperitoneally at a dose (3mg/kg), calculated as Median survival time (MST); method in brief: as §1
[5] = system: Mus musculus; experiment: Antineoplastic activity in P-388-tumor cell infected CDF1 mice, administered intraperitoneally at a dose (6 mg/kg), calculated as Median survival time (MST); method in brief: as §1
[6] = system: Mus musculus; experiment: Antineoplastic activity in P-388-tumor cell infected CDF1 mice, administered intraperitoneally at a dose (1.5 mg/kg), calculated as Median survival time (MST); method in brief: as §1
[7] = system: Mus musculus; experiment: Antineoplastic activity in P-388-infected CDF1 mice, administered intraperitoneally at a dose (6 mg/kg), calculated as Percent treated /control (T/C).; method in brief: as §1
[8] = system: Mus musculus; experiment: Antineoplastic activity in P-388-infected CDF1 mice, administered intraperitoneally at a dose (3mg/kg), calculated as Percent treated /control (T/C).; method in brief: as §1

Row | Substance | MST [1] | T/C [2] | T/C [3] [%] | MST [4] [days] | MST [5] [days] | MST [6] [days] | T/C [7] [%] | T/C [8] [%]
1 | 1-Hydroxy-3,4-diaminocyclohexane-Cl2-Platinum II Complex | 15.8 days and 13.8 days | 161% and 141% | – | – | – | – | – | –
2 | CISPLATIN | – | – | 158 | 18.5 | 24.5 | 15.5 | 249 | 188

Source: ChEMBL document CHEMBL1124326, “Synthesis and P-388 antitumor properties of the four diastereomeric 1-hydroxy-3,4-diaminocyclohexane-Cl2PtII complexes” (J Med Chem, 1989)
